CHOP UPR activ = activators of apoptotic CHOP UPR arm, primary screen, cell-based, CHO-CHOP luciferase reporter, luminescence, uHTS; actives 0.34% (n = 330,000); AID 449763, 2010; UPR activation; percent of tunicamycin response over DMSO baseline; activation, % at 10 µM;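 active = at 10 µM dose, activation of 40% or more, normalized to positive control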;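 also: 100% = tunicamycin at 10 µg/mL and 0% = DMSO alone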
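Assay system: CHO-CHOP cells, stable luciferase reporter of PERK-eIF2a-CHOP signalling / Buffer or medium: F12 plus 10% serum / Compound dosing: one dose, 10 µM in 0.5% DMSO / Times: 6 h compound treatment, 37 °C / Technique: luciferase luminescence / Read-out: % reporter activation, DMSO baseline versus tunicamycin full activation / Benchmarks: tunicamycin and DMSO controls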
Bfl-1 A1 inh = caspase 3/7 activation in MEF A1-2A-BIM cells, primary screen, A1 inhibitor project, cell-based, luminescence, HTS | actives 0.066% (n = 330,000) | caspase activation, % (test concentration not listed) | Caspase-Glo 3/7 luminescence, 3 h; percent of clofoctol response, vehicle zero;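 active = over half of replicate activation scores above 10%, or exactly half above 10 with the replicate mean above 10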
CHOP inhibitor = inhibitors of CHOP promoter induction, primary screen, cell-based, unfolded protein response, luciferase reporter. CHO-K1 CHOP-promoter luciferase, tunicamycin-induced, 15-18 h. inhibition, % at 10 µM. actives 3.8% (n = 220,000). AID 2732, 2010;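 active = compounds that reduced the stress-induced luciferase reporter signal by more than about 70% of percent inhibition, limit read from the data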;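 also: 0% = tunicamycin plus vehicle and 100% = wells without tunicamycin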
XBP1 UPR activ = activators of adaptive XBP1 UPR arm, primary screen, cell-based, CHO-XBP1 luciferase reporter, luminescence, uHTS. IRE1-XBP1 UPR activation; percent of tunicamycin response, DMSO as zero. AID 463104, 2010. actives 0.33% (n = 330,000). activation, % at 20 µM;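 active = versus positive control, 20 µM dose yields 30% or more activation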;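 also: 100% = tunicamycin at 10 µg/mL and 0% = DMSO only wells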
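Assay system: CHO-XBP1 luciferase reporter cells; Schedule: 6 h treatment, 37 °C; Detection: glow luminescence from Steady-Glo reagent; Benchmarks: high control tunicamycin 10 µg/mL final, low control DMSO vehicle only.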
UPR XBP1 confirm = IRE1-XBP1 UPR arm activators, confirmation, cell-based, CHO-XBP1 luciferase reporter, luminescence, single concentration. shares compounds with XBP1 UPR activ. activation, % at 20 µM. actives 63% (n = 1,000). AID 485299, 2010;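 active = reporter signal at least 30% of the positive control's activation in two or more of four replicate wells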;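 also: plate controls were DMSO negative control for no effect and tunicamycin 10 µg/mL positive control for full effect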
* hit, by the source's call; . = no result shown. The sample as a whole holds a higher share of hits than the screen did.

SMILES	CHOP UPR activ	Bfl-1 A1 inh	CHOP inhibitor	XBP1 UPR activ	UPR XBP1 confirm
Cc1cc(/C=C(\C#N)C(=O)NCCc2c[nH]c3ccccc23)c(C)n1C	-2.4	0.1	-9.4	-1.0	.
N#Cc1ccc(OCC(=O)Nc2ccc(N3CCCC3)cc2)cc1	-1.9	1.7	.	-2.6	.
C=CCn1c(NC(=O)c2ccccc2Cl)c(C#N)c2nc3ccccc3nc21	0.2	1.5	-15.7	35.2*	-0.7
O=C(N/C(=C/c1ccccc1Cl)C(=O)N1CCCCC1)c1ccco1	-0.4	1.9	.	-2.1	.
Cc1ccc(Cc2cnc(NC(=O)c3ccco3)s2)cc1	-1.3	-3.8	30.6	-5.3	.
COc1ccc2cc3cc(C(=O)Nc4ccccc4N4CCN(C)CC4)oc3nc2c1	2.6	-3.9	86.0*	40.3*	13.0
CCOC(=O)CNC(=O)CSc1nc2cccnc2n1Cc1ccccc1	-1.5	-0.3	0.0	-0.1	.
N=c1c(S(=O)(=O)c2ccccc2)cc2c(=O)n3ccccc3nc2n1C1CCCC1	0.8	-0.4	.	30.2*	23.2
O=C(Nc1cc(S(=O)(=O)N2CCOCC2)ccc1Cl)c1cc([N+](=O)[O-])ccc1Cl	1.1	1.6	.	69.0*	24.1
Cc1ccc(NC(=O)c2cc(S(=O)(=O)N(C)C)ccc2N2CCCC2)cc1S(=O)(=O)N(C)C	10.7	0.1	.	53.0*	67.1*
COc1ccc(/C=N/NC(=O)c2cccc([N+](=O)[O-])c2)c2ccccc12	1.8	0.6	.	77.2*	33.9*
O=C(O)c1cc(O)ccc1NC(=O)C(c1ccccc1)c1ccccc1	-0.5	1.3	.	-5.8	.
CC1CN(C(=O)c2cc(S(=O)(=O)N(C)c3ccc(F)cc3)ccc2Cl)CC(C)O1 (stereo not given)	-0.8	-0.7	.	-2.8	.
CCC(Sc1nnc2c3ccccc3n(CC)c2n1)C(=O)Nc1sc2c(c1C#N)CCCC2 (stereo not given)	11.8	-1.7	8.8	162.6*	157.4*
Cc1ccc(-n2nc3c(N4CCC(C(=O)NCCc5cccs5)CC4)nnc(C)c3c2C)cc1	5.4	0.1	.	31.1*	45.5*
COCCNC(=O)C1CC(c2cccc(F)c2)=NO1 (stereo not given)	-0.9	-1.1	-8.7	30.6*	0.4
O=C(Nc1ncccn1)c1cc([N+](=O)[O-])cc([N+](=O)[O-])c1	4.5	0.5	-9.4	-2.4	.
O=C(CSc1nnc(COc2ccc(Cl)cc2Cl)o1)Nc1ccccn1	-4.9	-0.5	.	-3.3	.
COc1ccc(C(C(=O)NC2CCCCC2)N(C(=O)Cc2c[nH]c3ccccc23)c2ccccc2C)cc1OC (stereo not given)	1.5	-0.2	37.9	-3.8	.
O=C1C=C(c2ccc3cc[nH]c3c2)C[C@@H](c2ccc3c(c2)OCO3)C1	0.4	0.3	.	1.7	.
CCOC(=O)c1ccc(OCCOc2ccccc2C)cc1	11.1	-0.9	.	-2.3	.
Cc1nc(NC(=O)c2cc3c(C)nn(-c4ccccc4)c3s2)sc1C(=O)Nc1ccccc1	1.0	0.0	-17.6	49.1*	54.4*
COc1cc(OC)cc(C(=O)N2CCN(Cc3ccc4c(c3)OCO4)CC2)c1	1.1	1.1	.	-4.5	.
Cc1ccc(Nc2nc3ccc(Cl)cc3n3cnnc23)cc1F	1.7	-0.4	.	32.0*	47.7*
CC(=O)Cn1ncc(N(C)Cc2ccccc2)c(Cl)c1=O	5.8	0.8	.	0.4	.
SMILES	CHOP UPR activ	Bfl-1 A1 inh	CHOP inhibitor	XBP1 UPR activ	UPR XBP1 confirm
Cc1ccc(NC(=O)/C(C#N)=C(\N)C(Cl)(Cl)Cl)nc1	24.8	0.3	101.3*	30.0	-4.5
CC(C)(C)OC(=O)[C@H](Cc1ccccc1)NC(=O)c1nc[nH]c1C(=O)NCC(=O)OCc1ccccc1	-1.2	1.8	.	-1.5	.
O=P(CCO)(c1ccccc1)c1ccccc1	1.7	-0.5	15.6	1.2	.
Cc1cccc(N2C(=O)CC(SC(=Nc3ccccc3)Nc3ccccc3)C2=O)c1 (stereo not given)	3.8	0.4	69.0	-1.0	.
COc1cc(CNCCO)cc(Cl)c1OCc1ccc(Cl)cc1Cl	2.3	-0.4	95.2*	62.6*	133.6*
O=C(CCc1nnc2n(CCc3ccccc3)c(=O)c3ccccc3n12)NCCCN1CCCCC1	1.4	-1.5	.	-4.5	.
Cc1cccc2cc(C(c3nnnn3Cc3ccccc3)N3CCCc4ccccc43)c(=O)[nH]c12 (stereo not given)	10.6	1.0	76.8*	75.8*	27.9*
Cc1cccc(-n2ncc3c(NCc4cccnc4)ncnc32)c1	11.1	-0.9	-20.4	5.0	.
COc1ccc(-c2csc(C3=C(O)CN(Cc4ccc(Cl)cc4)C3=N)n2)cc1OC	2.1	-1.5	44.6	43.0*	134.3*
O=C(COC(=O)c1cc([N+](=O)[O-])ccc1NCCO)Nc1cccc(S(=O)(=O)N2CCCC2)c1	2.6	-0.9	.	2.2	.
CCCc1cc(=O)[nH]c(SCC(=O)Nc2c(C)n(C)n(-c3ccccc3)c2=O)n1	0.0	-0.7	.	0.2	.
Cc1ccccc1NC(=O)c1ccccc1NC(=O)c1cccs1	-1.0	-0.8	.	1.0	.
COC(=O)c1sc(NC(=O)c2cnccn2)c(C(=O)OC)c1C	27.9	0.4	.	41.2*	1.0
COc1cc(C(=O)N/N=C/c2ccsc2C)cc(OC)c1OC	-1.2	0.5	-58.6	30.4*	17.2
Cc1nnc(N2CCCC(C(=O)Nc3cc(F)ccc3F)C2)c2nn(-c3ccccc3)c(C)c12 (stereo not given)	4.9	-0.3	.	41.4*	-0.2
COc1ccc(N(C(=O)Cn2nnc(-c3ccccc3F)n2)C(C(=O)NCC2CCCO2)c2ccc(Cl)cc2)cc1 (stereo not given)	4.5	0.1	-19.9	41.5*	3.1
Brc1cc(Br)c2ncnc(N3CCCCC3)c2c1	-0.9	0.1	66.4	59.3*	40.9*
Cc1ccc(OCC(=O)Nc2ccc(NC(=O)c3ccccc3)c(C)c2)cc1	0.7	1.1	.	-3.8	.
N#Cc1c(-c2ccccc2)cc(-c2ccc(O)cc2)nc1N	2.6	-0.6	.	8.8	.
COc1ccc(C(CCNCc2ccccc2)c2ccc(F)cc2)cc1 (stereo not given)	0.6	-0.3	20.2	48.2*	71.3*
COc1ccc(Cn2c(O)c(C=Nc3ccccc3)c3ccccc3c2=O)cc1	-0.5	-0.1	40.4	0.9	.
Cc1nc2c(N=Nc3ccccc3F)c(N)nn2c(N)c1C#N	15.1	0.1	2.2	44.3*	21.2
Cn1c(-c2ccccc2)c(/C=N/NC(=O)c2ccc(O)cc2)c2ccccc21	11.0	1.3	52.0	34.6*	62.9*
